High-throughput results deposited in PubChem BioAssay by several laboratories.
Arbovirus anti = antivirals against arbovirus infection, primary screen, cell-based, full library, 10K replicate subset; arbovirus infection cell-based antiviral screen; inhibition, % at 10 µM; 200,000 compounds, 0.37% hits; in the data active = inhibition above about 30%
TNAP inh noacc = human TNAP enzyme inhibitors, primary screen, biochemical, luminescent, no phosphate acceptor, uHTS; inhibition, % at 20 µM; purified TNAP, CDP-star luminescence, 30 min; 200,000 compounds, 0.26% hits;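 active = tissue-nonspecific alkaline phosphatase inhibition above about 50% at 20 µM in the single-dose screen, limit read from the data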;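 also: 0% = DMSO negative control and 100% = EDTA positive control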
Target sequence (P05186 whole entry, looked up): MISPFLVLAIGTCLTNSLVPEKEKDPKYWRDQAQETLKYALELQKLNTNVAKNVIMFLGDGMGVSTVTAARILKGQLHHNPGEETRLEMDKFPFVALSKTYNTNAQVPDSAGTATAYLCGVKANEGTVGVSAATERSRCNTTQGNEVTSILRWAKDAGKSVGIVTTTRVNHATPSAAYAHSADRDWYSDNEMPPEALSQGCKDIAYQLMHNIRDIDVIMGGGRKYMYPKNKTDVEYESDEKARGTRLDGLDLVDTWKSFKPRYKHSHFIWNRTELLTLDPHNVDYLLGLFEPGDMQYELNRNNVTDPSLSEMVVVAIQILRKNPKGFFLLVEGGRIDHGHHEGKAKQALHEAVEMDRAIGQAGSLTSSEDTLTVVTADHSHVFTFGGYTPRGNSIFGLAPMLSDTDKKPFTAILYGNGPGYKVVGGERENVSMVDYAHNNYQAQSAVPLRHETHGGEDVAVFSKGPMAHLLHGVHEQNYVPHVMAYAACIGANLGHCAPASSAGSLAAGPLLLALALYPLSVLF
TNAP act hiacc = TNAP activators at high phosphate acceptor level, primary screen, biochemical, luminescence, uHTS; AID 1136, 2008; purified TNAP, CDP-star luminescence, 1 M DEA, 30 min; stronger effect = higher value; 0 = EDTA background, 1 = DMSO-only activity; 200,000 tested, under 10 active; Alkaline phosphatase, tissue-nonspecific isozyme (Homo sapiens), P05186; activation factor at 20 µM;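 active = activation factor at least 2 at 20 µM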
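system = human TNAP | amount = enzyme diluted 1/800 final | reagent = 100 µM CDP-star substrate | signal = luminescent substrate turnover signal | dosing = one dose, 20 µM | benchmarks = EDTA negative control, DMSO positive control | measure = activation factor | timing = 30 min reaction, room temperature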
PKD1 inh = inhibitors of human PKD1 kinase, biochemical, fluorescence polarization; PKD1 kinase fluorescence polarization assay; inhibition, % (concentration not given with the values); 200,000 compounds, 0.056% hits; AID 797, 2007; in the data active = inhibition above about 50%
TNAP inh hiacc = human TNAP enzyme inhibitors, primary screen, biochemical, luminescent, high phosphate acceptor level, uHTS | Alkaline phosphatase, tissue-nonspecific isozyme (Homo sapiens), P05186 | purified TNAP, CDP-star luminescence, 1 M DEA | inhibition, % at 20 µM | 200,000 compounds, 0.03% hits;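 active = over 50% inhibition of tissue-nonspecific alkaline phosphatase at 20 µM in the single-dose screen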;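 also: plate controls were DMSO wells for no effect and EDTA-quenched wells as full inhibition for full effect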
The depositor's hits bear a star. A selection: hits, their analogues and other compounds. The true share with any hit is near 0.73%.

CN(C)c1ccc(/C=C(\C#N)C(=O)Nc2nc3c(s2)CCN(Cc2ccccc2)C3)cc1 was read as Arbovirus anti -19.2, TNAP inh noacc 55.4*, TNAP act hiacc 0.7, PKD1 inh -6.2 and TNAP inh hiacc 26.0.
For O=C(COC(=O)c1ccc2ccccc2n1)Nc1cccc(S(=O)(=O)NC2=NCCCCC2)c1 the results were Arbovirus anti -2.2, TNAP inh noacc -51.3, TNAP act hiacc 2*, PKD1 inh -2.4 and TNAP inh hiacc -97.0.
Screening O=C(NC(=S)N(Cc1ccccc1)c1ccccn1)C1CC1 returned Arbovirus anti -12.9, TNAP inh noacc -12.9, TNAP act hiacc 1, PKD1 inh -0.6 and TNAP inh hiacc -1.5.
Screening COc1ccc(-c2cc(=O)c3cc(OC)ccc3o2)cc1 returned Arbovirus anti -13.2, TNAP inh noacc -9.5, TNAP act hiacc 1, PKD1 inh 10.2 and TNAP inh hiacc -4.8.
For Cc1ccc(-c2cc(C(=O)Nc3cc(C)ccc3C)[nH]n2)c(O)c1 the results were Arbovirus anti 1.8, TNAP inh noacc -17.2, TNAP act hiacc 1, PKD1 inh -4.5 and TNAP inh hiacc -2.4.
Screening O=c1oc(/C=C/c2ccccc2)nc2sc3c(c12)CCC3 returned Arbovirus anti 66.2*, TNAP inh noacc -1.7, TNAP act hiacc 1, PKD1 inh -4.0 and TNAP inh hiacc 1.6.
Screening O=c1[nH]c2cc(Cl)ccc2n1-c1ccccc1 returned Arbovirus anti 0.3, TNAP inh noacc 68.9*, TNAP act hiacc 0.9, PKD1 inh 3.4 and TNAP inh hiacc 13.7.
O=C1/C(=C/c2ccc(O)cc2)SC(=S)N1Cc1cccnc1 was read as Arbovirus anti -5.6, TNAP inh noacc 11.0, TNAP act hiacc 0.4, PKD1 inh 0.6 and TNAP inh hiacc 63.2*.
COc1ccc(-c2cc(-c3cc(C)ccc3O)[nH]n2)cc1 was read as Arbovirus anti -40.9, TNAP inh noacc -29.9, TNAP act hiacc 1.1, PKD1 inh 1.4 and TNAP inh hiacc -6.2.
`Cc1ccc(-c2nc(SCC(=O)c3c(N)n(C)c(=O)n(C)c3=O)n[nH]2)cc1` gave Arbovirus anti 1.3, TNAP inh noacc 88.0*, TNAP act hiacc 0.9, PKD1 inh -7.8 and TNAP inh hiacc 8.3.
`COc1cccc(CN2CCN(C(=O)c3cccc(F)c3)CC2)c1` gave PKD1 inh -4.6.
For CCCc1cc(=O)[nH]c(SCC(=O)CSc2nc(CCC)cc(=O)[nH]2)n1 the results were Arbovirus anti 18.7, TNAP inh noacc -11.1, TNAP act hiacc 1.1, PKD1 inh -14.3 and TNAP inh hiacc -10.1.
CNc1ccccc(-c2ccc3ccccc3n2)c1=O was read as Arbovirus anti 1.0, TNAP inh noacc -11.1, TNAP act hiacc 1, PKD1 inh -12.5 and TNAP inh hiacc 4.2.
`Nc1nc2ccccc2n1/N=C/c1ccc(-c2ccccc2)o1` gave Arbovirus anti 39.1*, TNAP inh noacc -6.0, TNAP act hiacc 1, PKD1 inh -8.6 and TNAP inh hiacc -2.0.
For Cc1ccc(C(=O)c2cn[nH]c2-c2ccccc2O)cc1 the results were Arbovirus anti -0.5, TNAP inh noacc 40.9, TNAP act hiacc 1.1, PKD1 inh 2.1 and TNAP inh hiacc -5.4.
For COc1ccc(-c2csc(NC(=O)COC(=O)C3=COCCO3)n2)cc1 the results were Arbovirus anti -8.0, TNAP inh noacc -10.6, TNAP act hiacc 1, PKD1 inh -4.0 and TNAP inh hiacc -1.2.
Screening Cc1ccccc1-c1nc2sc3c(c2c(=O)o1)CCC3 returned Arbovirus anti 9.3, TNAP inh noacc -11.1, TNAP act hiacc 1.1, PKD1 inh -9.6 and TNAP inh hiacc -5.6.
COc1cc(OC)cc(C(=O)N2CCC(C(=O)Nc3ccc4c(c3)OCCO4)CC2)c1 was read as Arbovirus anti 7.3, TNAP inh noacc -10.5, TNAP act hiacc 1, PKD1 inh -2.5 and TNAP inh hiacc -4.2.
